Source: PubChem BioAssay AID493236 (Broad Institute, 2011)
Results filed as inconclusive are left out. Active and inactive are the calls of the source.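 How the source made its calls: active means luminescence cut by more than half of the full-inhibition control window in a dose series; inconclusive means no clear call, values can overlap the other calls; inactive means signal rising instead of falling, or the rest.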

Test system: proteasome chymotrypsin-like activity (human)
Assay: inhibition of cellular proteasome chymotrypsin-like cleavage – cell-based, U2OS, luminescence, dry powder, set 4, counter-screen for HIF pathway activator project, dose response (AID 493236)
In short: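 Assay system – U2OS cells · Doses – 8-point threefold dilution series, source stock top 16.5 mM · Schedule – 24 h plating, 4 h compound, 2 h reagent · Detection – Proteasome-Glo luminescence · Evaluation – percent activity relative to MG132 and DMSO · Benchmarks – MG132 1 µM positive control, DMSO neutral control · Replication – duplicate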

Structure (SMILES)	outcome
Oc1ccc(CN2CCC3CCCCC3C2)c2cccnc12 (configuration not stated)	inactive
N#CC1(c2ccccc2)CCN(Cc2ccc(O)c3ncccc23)CC1	inactive
